Measured values as given in ChEMBL document CHEMBL3865814, “Chemical Constituents Isolated from the Root Bark of Cudrania tricuspidata and Their Potential Neuroprotective Effects” (J Nat Prod, 2016).

What was measured:
Assay type in all cases: functional, cell-based
[1] = Neuroprotective activity in human SH-SY5Y cells assessed as reduction in 1-methyl-4-phenylpyridinium ion-induced cell death after 48 hrs by MTT assay
Procedure, shortened: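 SH-SY5Y cells in DMEM with 10% heat-inactivated FBS and 1% penicillin/streptomycin were seeded at 2 × 10^4 cells/well for 24 h, then exposed to 2 mM MPP+ for 48 h. MTT (0.5 mg/mL in PBS) was added for 4 h at 37 °C, formazan dissolved in DMSO and absorbance read at 540 nm. EC50 is the concentration giving half-maximal protection, mean of triplicates.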

[2] = Neuroprotective activity in human SH-SY5Y cells assessed as reduction in oxygen glucose deprivation-induced cell death incubated for 16 hrs under hypoxic condition followed by incubation for 24 hrs under normoxic condition by MTT assay
Procedure, shortened: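 After 24 h plating (2 × 10^4/well, DMEM with 10% FBS and glucose), medium was switched to serum- and glucose-free RPMI and samples or vehicle added. Cells were held 16 h under 95% N2/5% CO2, then reoxygenated 24 h in RPMI with 10% FBS and glucose at 37 °C. Viability was by MTT at A540. EC50 is half-maximal protection, mean of triplicates.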

[3] = Neuroprotective activity in human SH-SY5Y cells assessed as reduction in 6-OHDA-induced cell death measured after 24 hrs by MTT assay
Procedure, shortened: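 Cells were seeded at 2 × 10^4 per well and grown 24 h in DMEM with 10% heat-inactivated FBS at 37 °C under 5% CO2. They were then co-treated with graded sample concentrations and 100 μM 6-OHDA for 24 h. Viability was by MTT (0.5 mg/mL, 4 h, 37 °C), DMSO solubilization and A540. EC50 is half-maximal protection, mean of triplicate determinations.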

SMILES | EC50 [1] | EC50 [2] | EC50 [3]
C=C1CC[C@H](O)C(C)(C)[C@@H]1CC/C(C)=C/CC/C=C(\C)CC/C=C(\C)CCC=C(C)C | > 50 µM | 6.5 µM | 7.2 µM
CC(C)=CCc1c(O)c(O)cc2c(=O)c3c4c(c(O)cc3oc12)C(C)(C)C(C)O4 (stereo not given) | > 50 µM | 34.9 µM | 
CC1Oc2cc3oc4c5c(c(O)cc4c(=O)c3c(O)c2C1(C)C)OC(C)(C)C(O)C5 (stereo not given) | > 50 µM | 23.6 µM | 
C=CC(C)(C)c1c(OC)cc(O)c2c(=O)c3c(CC(O)C(=C)C)c(O)c(O)cc3oc12 (stereo not given) | > 50 µM | 2.9 µM | 
CC(C)=CCc1c2c(c(O)c3c(=O)c4ccc(O)c(O)c4oc13)C(C)(C)C(C)O2 (stereo not given) | > 50 µM | 17.2 µM | 
O=c1ccoc2cc(O)cc(O)c12 |  |  | 1.9 µM
CC1(C)CCc2cc(C3CC(=O)c4c(O)cc5c(c4O3)CCC(C)(C)O5)c(O)cc2O1 (stereo not given) |  |  | 9.1 µM
C=C(C)C(=O)Cc1c(OC)c(O)cc2oc3c4c(cc(O)c3c(=O)c12)OC(CO)C4(C)C (stereo not given) | > 50 µM | 13.2 µM | 
CC1(C)C=Cc2c(c(O)cc3c(=O)c4c(O)c5c(cc4oc23)OC(CO)C5(C)C)O1 (stereo not given) | > 50 µM | 11.2 µM | 
COCc1ccc(O)cc1 | > 50 µM | 7.9 µM | 
CC1Oc2cc3oc4c5c(c(O)cc4c(=O)c3c(O)c2C1(C)C)OC(C(C)(C)O)C5 (stereo not given) | > 50 µM | 6 µM | 
C=CC(C)(C)c1c(OC)cc(O)c2c(=O)c3c(cc(O)c4oc(C(C)(C)O)cc43)oc12 | 10.3 µM | > 50 µM | 
C=CC(C)(C)c1c(O)cc(O)c2c(=O)c3c4c(c(O)cc3oc12)O[C@@H](C(C)(C)O)C4 | > 50 µM | 12.2 µM | 
CC1Oc2cc(O)c3c(=O)c4c5c(c(O)cc4oc3c2C1(C)C)OC(C)(C)C=C5 (stereo not given) | > 50 µM | 3.5 µM | 
C=C(C)C(O)Cc1c(OC)c(O)cc2oc3c4c(cc(O)c3c(=O)c12)OC(CO)C4(C)C (stereo not given) | > 50 µM | 28.5 µM | 
CC1(C)C=Cc2c(c(O)cc3oc4c5c(cc(O)c4c(=O)c23)OC(CO)C5(C)C)O1 (stereo not given) | > 50 µM | 8.9 µM | 
COc1c(C(C)=O)ccc2c1C=CC(C)(C)O2 | > 50 µM | 22.3 µM | 

SMILES | EC50 [1] | EC50 [2] | EC50 [3]
C=CC(C)(C)c1c(O)cc(O)c2c(=O)c3c4c(c(O)cc3oc12)OC(C)(C)C=C4 | > 50 µM | 33.3 µM | 
C[C@H]1[C@H](C)CC[C@]2(C)CC[C@]3(C)C(=CC[C@@H]4[C@@]5(C)CC[C@H](O)C(C)(C)[C@@H]5CC[C@]43C)[C@H]12 | > 50 µM | 13.3 µM | 
O=Cc1ccc(O)cc1 [4-HYDROXYBENZALDEHYDE] |  |  | 30.2 µM
C=C(C)[C@@H]1CC[C@]2(C(=O)O)CC[C@]3(C)[C@H](CC[C@@H]4[C@@]5(C)CC[C@H](O)C(C)(C)[C@@H]5CC[C@]43C)[C@@H]12 [BETULINIC ACID] | 4.3 µM |  | 
NCCC(=O)N[C@@H](Cc1c[nH]cn1)C(=O)O [CARNOSINE] |  | 3 µM | 
CC(C)=CC1Oc2cc(O)ccc2-c2oc3cc4c(c(O)c3c(=O)c21)C=CC(C)(C)O4 (stereo not given) [CUDRAFLAVONE A] | > 50 µM | 13.5 µM | 15.5 µM
CC(C)=CCc1c(O)c(O)cc2oc3c4c(cc(O)c3c(=O)c12)OC(C)C4(C)C (stereo not given) [CUDRATRICUSXANTHONE J] | 8.1 µM | > 50 µM | 
C=CC(C)(C)c1c(OC)cc(O)c2c(=O)c3c(CC=C(C)C)c(O)c(O)cc3oc12 [CUDRAXANTHONE D] | > 50 µM | 4.8 µM | 
COc1cc(/C=C/C(=O)CC(=O)/C=C/c2ccc(O)c(OC)c2)ccc1O [CURCUMIN] |  |  | 6.2 µM
CC(C)=CCc1cc2ccc(=O)oc2cc1O [DEMETHYLSUBEROSIN] | 0.2 µM | 8.6 µM | 
CC1(C)CC[C@]2(C)CC[C@]3(C)[C@H]4CC=C5[C@@H](CC[C@H](O)C5(C)C)[C@]4(C)CC[C@@]3(C)[C@@H]2C1 [GLUTINOL] |  |  | 12.9 µM
CC(C)=CCOc1c2ccoc2cc2oc(=O)ccc12 [ISOIMPERATORIN] | > 50 µM | 3.5 µM | 9.2 µM
COC(=O)c1ccc(O)cc1O [METHYL 2,4-DIHYDROXYBENZOATE] | > 50 µM | 35.5 µM | 
CCCCCCCC/C=C\CCCCCCCC(=O)O [OLEIC ACID] |  |  | 9.5 µM
CC(C)=CCOc1c2occc2cc2ccc(=O)oc12 [PENTOSALEN] | > 50 µM | 8.4 µM | 
CC1(C)C=Cc2cc3ccc(=O)oc3cc2O1 [XANTHYLETIN] |  |  | 8 µM
